Test [1] is described as follows: reduced viability of SK-BR-3 breast cancer cells – cell-based, 24 h, human, pilot screen (AID 572;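 active means viability at or below 10% of carrier control in both of two separate runs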;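 further: compound exposure lasted between 18 and 24 h rather than exactly 24 h; 100% = carrier-treated control wells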). Conditions: SK-BR-3 viability, CellTiter-Glo luminescence, at 10 µM, stronger effect = lower value.
Test [2] in a line: HUVEC growth inhibition – cell-based, human, primary screen (AID 575).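 Further: 100% = median of untreated cell wells with 0.1% DMSO on each plate.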 The following applies: HUVEC proliferation, CellTiter-Glo luminescence, 72 h; at 10 µM; stronger effect = lower value. In a few lines:
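Assay system: primary human umbilical vein endothelial cells / Buffer or medium: endothelial basal medium with 2% FBS plus growth supplements / Compound dosing: one dose, 10 µM final, 0.1% DMSO / Timing: 72 h treatment at 37 °C / Signal: CTG luminescence / Benchmarks: 32 DMSO-only cell-control wells (high), 32 MePR drug-control wells (low) per plate / Plate: collagen-coated 384-well format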
(In ATP-based viability assays light output follows the ATP content of the culture.)

A short description of test [3]: H69AR cell proliferation blockers – human, duplicate replicates, primary screen (AID 580;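 active means viability at or under a set limit in both replicates, limit being median viability minus 3 SD, cut at about 48% in these data, passing the limit was not always enough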;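 further: 100% = mean luminescence of untreated wells and 0% = no signal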). The following applies: H69AR lung tumor cells viability, ATP luminescence, 72 h; at 10 µM; stronger effect = lower value.
The nature of test [4]: MRP1 drug-resistance reversers in H69AR cells – cell-based, doxorubicin co-treatment, pilot screen (AID 601;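 active means viability loss from added drug above about 55%, and viability with drug at most 40%, in both replicates, limit read from the data, passing the limit was not always enough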). Conditions: CellTiter-Glo, 72 h, at 10 µM; for differential viability (reversal): stronger effect = higher value.
A short description of test [5]: yeast transport mutant growth inhibition pilot in 384-well plates, post-Golgi transport modulator project (AID 636; in the data active means inhibition above about 31%). Conditions: absorbance 615 nm, about 18 h, stronger effect = higher value.
Test [6] is described as follows: growth suppression of yeast trafficking mutant, preliminary HTS, modulators of trafficking downstream of Golgi apparatus project, 1536-format plate, OD 615 nm (AID 637; in the data active means inhibition above about 30%). Conditions: yeast transport mutant growth, absorbance 615 nm, 18 h; stronger effect = higher value.
Setting [7] is: H69AR cells + 2 uM doxorubicin, measured here: viability with 2 uM doxorubicin, stronger effect = lower value.
Where [8] appears, read: H69AR cells, compound alone cytotoxicity.

Calls of active or inactive are those of the source.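 How the source made its calls, unless noted: active means viability at or below 30% in both replicate assays; inconclusive means viability at or below 30% in just one of the two assays; inactive means the rest.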

What is called viability is a read-out of living cells in per cent, often relative to untreated cells. For orientation: inhibition means the relative decrease from the control value, in per cent. As to `Cc1ccc(S(=O)(=O)N2CCN(S(=O)(=O)N(C)C)CC2)cc1`, the viability was 123% (inactive) in test [1]; 107% (inactive) in test [2]; 103% (inactive) in test [3]; 94.7% in test [4] (setting [7]); 103% in test [4] (setting [8]). Further, the differential viability (reversal) in test [4] (H69AR cells + 2 uM doxorubicin) was 8.38% (inactive). Moreover, the inhibition is -3.15% (inactive) in test [5] and -4.68% (inactive) in test [6].

For the compound `CCCNC(=O)NS(=O)(=O)c1ccc(Cl)cc1`, the viability is 124% (inactive) in test [1]; 85% (inactive) in test [2]; 97.5% (inactive) in test [3]; 87.1% in test [4] (setting [7]); 97.5% in test [4] (setting [8]). The differential viability (reversal) in test [4] (H69AR cells + 2 uM doxorubicin) is 10.4% (inactive). Besides, the inhibition in test [5] was -1.17% (inactive); in test [6] it was 0.83% (inactive).

On to `CC(NCCc1ccc(O)cc1)C(O)c1ccc(O)cc1` (stereo unspecified), for which the viability was 99% (inactive) in test [1]; 101% (inactive) in test [2]; 99.4% (inactive) in test [3]; 92.3% in test [4] (setting [7]); 99.4% in test [4] (setting [8]). The differential viability (reversal) in test [4] (H69AR cells + 2 uM doxorubicin) is 7.11% (inactive). Also, the inhibition in test [5] was -2.73% (inactive); in test [6], 0.67% (inactive).

In the case of `CC(=O)c1ccccc1OCCn1nnc(-c2ccc(C)cc2)n1`, the viability was 108% (inactive) in test [1]; 83.6% (inactive) in test [2]; 80.1% (inactive) in test [3]; 74.6% in test [4] (setting [7]); 80.1% in test [4] (setting [8]). Further, the differential viability (reversal) in test [4] (H69AR cells + 2 uM doxorubicin) was 5.44% (inactive). Moreover, the inhibition in test [5] is -8.9% (inactive); in test [6], 2.1% (inactive).

As to `Cc1sc2ncnc(Oc3ccc(-n4ccnc4)cc3)c2c1C`, the viability was 88% (inactive) in test [1]; 102% (inactive) in test [2]; 87.2% (inactive) in test [3]; 102% in test [4] (setting [7]); 87.2% in test [4] (setting [8]). Moreover, the differential viability (reversal) in test [4] (H69AR cells + 2 uM doxorubicin) is -15.1% (inactive). Moreover, the inhibition in test [5] was -8.77% (inactive); in test [6] it was 3.27% (inactive).

Consider `CC1(C)S[C@@H]2[C@H](NC(=O)[C@H](N)c3ccccc3)C(=O)N2[C@H]1C(=O)O`, for which the viability in test [1] was 103% (inactive); in test [2], 93.8% (inactive); in test [3], 107% (inactive); in test [4] (setting [7]), 91.4%; in test [4] (setting [8]) it was 107%. In addition, the differential viability (reversal) in test [4] (H69AR cells + 2 uM doxorubicin) was 15.6% (inactive). Besides, the inhibition in test [5] was -5.32% (inactive); in test [6], 3.33% (inactive).

As to `COc1ccccc1N1CCN(CC(O)COc2cccc3ccccc23)CC1` (stereo unspecified), the viability is 83% (inactive) in test [1]; 74.9% (inactive) in test [2]; 77.4% (inactive) in test [3]; 90.7% in test [4] (setting [7]); 77.4% in test [4] (setting [8]). Besides, the differential viability (reversal) in test [4] (H69AR cells + 2 uM doxorubicin) is -13.3% (inactive). The inhibition in test [5] is -1.3% (inactive); in test [6] it was -1.5% (inactive).

With `Cc1ccc(S(=O)(=O)NC(C)C(=O)Nc2ccc(C(N)=O)cc2)cc1` (stereo unspecified), the viability in test [1] was 81% (inactive); in test [2], 88.4% (inactive); in test [3], 100% (inactive); in test [4] (setting [7]) it was 96%; in test [4] (setting [8]) it was 100%. The differential viability (reversal) in test [4] (H69AR cells + 2 uM doxorubicin) was 4.08% (inactive). Also, the inhibition is -0.27% (inactive) in test [5] and -5.81% (inactive) in test [6].

As to `Nc1nc(N)c2nc(-c3ccccc3)c(N)nc2n1`, the viability is 128% (inactive) in test [1]; 90.5% (inactive) in test [2]; 73.3% (inactive) in test [3]; 78% in test [4] (setting [7]); 73.3% in test [4] (setting [8]). Besides, in test [4] (H69AR cells + 2 uM doxorubicin), the differential viability (reversal) was -4.71% (inactive). The inhibition in test [5] was -2.08% (inactive); in test [6] it was 1.5% (inactive).

Consider `CCOc1cc(C2C(C#N)=C(N)Oc3n[nH]c(CC)c32)ccc1OCCN1CCOCC1` (stereo unspecified), for which the viability is 87% (inactive) in test [1]; 95.6% (inactive) in test [2]; 110% (inactive) in test [3]; 99% in test [4] (setting [7]); 110% in test [4] (setting [8]). Moreover, in test [4] (H69AR cells + 2 uM doxorubicin), the differential viability (reversal) was 11% (inactive). Besides, the results for the inhibition in test [5] and in test [6] were 0.27% (inactive) and 0.32% (inactive), respectively.

With `CCOC(=O)C1=C(C)Nc2nc(SCC(=O)OC)nn2C1c1cc(F)cc(F)c1` (stereo unspecified), the viability is 91.5% (inactive) in test [1]; 75.4% (inactive) in test [2]; 92.9% (inactive) in test [3]; 85.7% in test [4] (setting [7]); 92.9% in test [4] (setting [8]). Besides, the differential viability (reversal) in test [4] (H69AR cells + 2 uM doxorubicin) was 7.16% (inactive). Further, the figures for the inhibition in test [5] and in test [6] were -8.24% (inactive) and 2.06% (inactive), respectively.

Turning to `COc1ccc(OC)c(Nc2nc(-c3sc(N)nc3C)cs2)c1`, the viability in test [1] was 97% (inactive); in test [2] it was 55.3% (inactive); in test [3] it was 78% (inactive); in test [4] (setting [7]), 75.1%; in test [4] (setting [8]) it was 78%. Also, the differential viability (reversal) in test [4] (H69AR cells + 2 uM doxorubicin) was 2.88% (inactive). For the same compound, the inhibition in test [5] is -6.49% (inactive); in test [6], -0.91% (inactive).

(Values after PubChem BioAssay.)
